High-throughput results as filed in PubChem BioAssay.
Scp-1 inhibitor = Scp-1 phosphatase inhibitors, primary screen, biochemical, colorimetric, uHTS; Carboxy-terminal domain RNA polymerase II polypeptide A small phosphatase 1 (Homo …; Recombinant Scp1, phosphopeptide, malachite green phosphate absorbance; inhibition, % at 20 µM; actives 0.88% (n = 340,000);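 active = inhibition above about 50% at 20 µM, limit read from the data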;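 note: plate controls were DMSO wells with enzyme for no effect and wells lacking enzyme for full effect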
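System: SCP-1 catalytic domain; Reagent: Phospho 17-mer peptide substrate; Doses: one concentration, 20 µM, with 1.0% DMSO; Incubation: 45 min room-temperature reaction, 5 min colour, 30 min stabiliser; Signal: Phosphate-binding colour reagent, absorbance read at 630 nm.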
STEP block = STEP phosphatase inhibitors, primary screen, biochemical, fluorescence intensity, uHTS; inhibition, % at 20 µM; recombinant STEP, OMFP fluorogenic substrate; AID 588621, 2011; Tyrosine-protein phosphatase non-receptor type 5 (Homo sapiens), P54829; actives 0.25% (n = 360,000);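 active = inhibition at 20 µM, scaled per plate between control wells, above about 37%, limit read from the data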;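 note: 0% = DMSO with enzyme and substrate and 100% = substrate only without enzyme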
Target sequence (P54829 whole entry, looked up): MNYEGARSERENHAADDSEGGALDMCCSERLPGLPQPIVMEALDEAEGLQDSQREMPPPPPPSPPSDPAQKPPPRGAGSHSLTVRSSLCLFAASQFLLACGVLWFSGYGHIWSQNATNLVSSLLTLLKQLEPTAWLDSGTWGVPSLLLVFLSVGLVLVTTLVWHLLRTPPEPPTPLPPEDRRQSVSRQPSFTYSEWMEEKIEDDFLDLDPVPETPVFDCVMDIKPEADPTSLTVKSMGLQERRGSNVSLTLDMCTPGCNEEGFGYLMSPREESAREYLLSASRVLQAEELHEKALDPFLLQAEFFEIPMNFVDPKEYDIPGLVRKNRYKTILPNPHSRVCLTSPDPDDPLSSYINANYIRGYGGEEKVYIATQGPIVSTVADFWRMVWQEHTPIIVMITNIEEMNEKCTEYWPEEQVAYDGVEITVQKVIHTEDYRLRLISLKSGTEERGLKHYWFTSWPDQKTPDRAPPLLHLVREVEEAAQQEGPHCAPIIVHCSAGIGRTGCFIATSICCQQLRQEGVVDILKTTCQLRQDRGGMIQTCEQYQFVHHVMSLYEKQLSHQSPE
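System: STEP (striatal-enriched tyrosine phosphatase) enzyme, cell-free; medium: Bis-Tris pH 6.0 buffer with DTT, detergent; dosing: 20 µM, 1% DMSO; times: reaction 20 min, ambient temperature; detection: fluorescence, 480/540 nm; read-out basis: normalized % inhibition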
DNMT1 inh = human DNMT1 methyltransferase inhibitors, primary screen, biochemical, molecular beacon, fluorescence, HinP1I cleavage, uHTS; AID 588458, 2011; DNA (cytosine-5)-methyltransferase 1 (Homo sapiens), P26358; actives 0.83% (n = 360,000); inhibition (reported as % activation of signal), % at 10 µM; in the data active = inhibition above about 50%
LMPTP inh = LMPTP phosphatase inhibitors, primary screen, biochemical, fluorescence intensity, uHTS | Low molecular weight phosphotyrosine protein phosphatase (Homo sapiens), P24666 | recombinant LMPTP-A, OMFP fluorogenic substrate | inhibition, % at 20 µM | actives 0.22% (n = 360,000) | AID 651560, 2012;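 active = compounds that cut the enzyme signal by at least half of the control window in the single-dose screen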;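 note: plate controls were DMSO wells with enzyme plus substrate for no effect and substrate without enzyme for full effect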
Target sequence (P24666 whole entry, looked up): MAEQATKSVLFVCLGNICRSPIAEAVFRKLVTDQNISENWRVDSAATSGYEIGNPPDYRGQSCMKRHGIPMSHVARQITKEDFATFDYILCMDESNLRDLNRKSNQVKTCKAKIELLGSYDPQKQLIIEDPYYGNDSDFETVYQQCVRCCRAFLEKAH
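Test system – LMPTP-A phosphatase enzyme · Quantity – 0.625 nM LMPTP-A final · Reagent – OMFP substrate, 400 µM final · Dosing – one test concentration per compound, 20 µM, with 3% DMSO overall · Timing – 50 min enzyme reaction at room temperature, protected from light · Detection – fluorescence intensity · Controls – substrate-only low control, DMSO enzyme-plus-substrate high control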
SUMO1 PPI mod = modulators of SUMO1 protein-protein interactions, primary screen, biochemical, uHTS. SUMO1 binding to a labelled peptide, TR-FRET, 1 h. Small ubiquitin-related modifier 1 (Homo sapiens), P63165. actives 0.33% (n = 360,000). inhibition, % at 20 µM; in the data active = inhibition above about 37%
GRK2 inh = compounds blocking aptamer binding on GRK2 – biochemical, human GRK2, bead flow cytometry, HTS, primary screen. FAM-aptamer displacement from GRK2. inhibition of aptamer binding, % at 10 µM. actives 0.59% (n = 330,000). AID 488847, 2010;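 active = inhibition of aptamer binding above 40%, roughly 3 SD of noise, on plates passing a quality check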;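 note: median bead fluorescence of bound FAM aptamer so fluorescent compounds give negative values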
GRK2 inh confirm = GRK2 aptamer-displacing inhibitors, retest, confirmation, biochemical, cherry pick 1, bead flow cytometry. shares compounds with GRK2 inh. bead-bound GRK2, FAM-aptamer displacement. aptamer displacement, % at 10 µM. actives 4% (n = 2,000). AID 504451, 2011;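 active = aptamer displacement above 40%, near three times the noise of non-fluorescent compounds, on plates passing quality checks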;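 note: negative values mostly reflect intrinsic compound fluorescence rather than true enhancement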
Aptamer quench SP = counter-screen for GRK2 aptamer inhibitors: fluorescent aptamer quenchers. shares compounds with GRK2 inh. Carboxyfluorescein RNA aptamer on beads, flow cytometry quenching; stronger effect = lower value. fluorescence response (% of DMSO), % at 10 µM. 2,000 tested, under 10 active;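 active = compounds that quench the bead-bound fluorescent RNA probe, cutting fluorescence to under half of the solvent control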;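 note: counterscreen run without GRK2 so only probe quenching by compound is measured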
GRK2 CP2 = GRK2 aptamer-displacing inhibitors, hit retest, confirmation, biochemical, cherry pick 2, bead flow cytometry; inhibition of aptamer binding, % at 10 µM; shares compounds with GRK2 inh; bead-bound GRK2, FAM-aptamer displacement; 360 tested, under 10 active;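 active = inhibition of aptamer binding above 40%, about triple the noise seen with nonglowing compounds, on plates passing quality control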;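 note: negative values mostly come from compounds that fluoresce themselves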
FAM quench CP2 = counter-screen for GRK2 binding hits: quenchers of fluorescent RNA aptamer. shares compounds with GRK2 inh. carboxyfluorescein RNA aptamer beads, flow cytometry quenching; stronger effect = lower value. fluorescence response vs DMSO, % at 10 µM. 360 tested, under 10 active. AID 588494;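 active = response vs DMSO under 50%, meaning signal dropped by over half, treated as fluorescence quencher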;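 note: labelled aptamer on streptavidin beads without GRK2 as a quench counter-screen; 100% = bead fluorescence of DMSO wells and lower means quenching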
Scp-1 conf = Scp-1 phosphatase inhibitors, retest, confirmation, biochemical, colorimetric, single concentration; shares compounds with Scp-1 inhibitor; recombinant SCP-1 catalytic domain, phosphate release, malachite green absorbance; inhibition, % at 20 µM; actives 61% (n = 2,500); AID 540281, 2011;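 note: plate controls were DMSO with enzyme for no effect and buffer wells lacking enzyme for full effect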
Scp-1 MG ctr = colorimetric readout interference by compounds, confirmation, artefact control for Scp-1 inhibitor project, biochemical, single concentration. 2,500 tested, under 10 active. apparent inhibition (interference), % at 20 µM. AID 540313, 2011. Colorimetric interference counterscreen, malachite green absorbance 630 nm. shares compounds with Scp-1 inhibitor;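 note: compounds added after enzyme reaction finished so only phosphate colour detection is probed; plate controls were DMSO wells with completed Scp-1 reaction for no effect and substrate wells lacking enzyme for full effect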
Scp1 DSF = Scp-1 binding by thermal shift, confirmation, orthogonal assay for Scp-1 inhibitor project, biophysical, differential scanning fluorimetry; AID 540329, 2011; actives 25% (n = 1,500); shares compounds with Scp-1 inhibitor; Recombinant SCP1, Sypro Orange thermal shift Tm; thermal shift relative to vanadate control, % at 40 µM;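 active = substances whose mean melting-temperature shift, as a percentage of the reference inhibitor's shift, reaches about 5.3%, limit read from the data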;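 note: 0% = Tm of DMSO wells and 100% = Tm with sodium orthovanadate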
* = called active by the depositor; nt = no result given; ! = a repeat was not active. In the library only some 2.1% were active in any assay of this set; here they are far more common.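 Rule for the calls, unless noted: active = inhibition of at least 30% at 20 µM; inactive = the rest.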

SMILES	Scp-1 inhibitor	STEP block	DNMT1 inh	LMPTP inh	SUMO1 PPI mod	GRK2 inh	GRK2 inh confirm	Aptamer quench SP	others
CC/C(=C\C=C\[C@@H]1C=C[C@@H]2CCC[C@H]2[C@@H]1C(=O)c1ccc[nH]1)[C@@H]1O[C@@H]([C@@H](C)C(=O)O)CC[C@@H]1C	19	nt	nt	nt	nt	3	nt	nt
Cc1cc(=O)oc2cc(OCC(=O)N3CCN(C(C)c4ccccc4)CC3)c(Cl)cc12 (configuration not stated)	-12	-5	-1	-4	-12	0	-23	96
CCOc1ccc(N2C(=O)/C(=C\c3cccs3)C(=O)NC2=S)cc1	11	nt	nt	nt	nt	0	nt	nt
O=c1[nH]c(=S)n(-c2ccccc2)c(O)c1C=NCCN1CCNCC1	-13	3	-1	-5	0	89*	-1	99
Cc1ccc(-c2nc3ccccc3c(=O)n2-c2ncccc2C)cc1	-7	1	-1	1	-2	60*	2	95
CNS(=O)(=O)c1ccc(N=Cc2c(O)n(-c3cccc(C)c3)c(=O)[nH]c2=O)cc1	-5	-1	0	0	2	0	nt	nt
CCN(CC)P(=O)(c1n(CC)cc[n+]1CC)N(CC)CC	103*	-3	2	3	3	2	nt	nt	Scp-1 conf=80*;Scp-1 MG ctr=-19;Scp1 DSF=-10
COc1ccc(C(c2ccc(OC)cc2)C(Cl)(Cl)Cl)cc1	-15	-1	-6	3	6	0	nt	nt
CCC1CN1P(=O)(N1CCCC1)N1CC1CC (configuration not stated)	-13	-3	2	-6	-3	nt	nt	nt
CC(C)CNP(=S)(c1ccccc1)C(C)(C)C (configuration not stated)	30	0	0	1	-2	0	nt	nt
Cn1c[n+](C)cc1C(O)c1ccccc1 (configuration not stated)	92*!	-2	-1	-1	0	2	nt	nt	Scp-1 conf=84*;Scp-1 MG ctr=-11;Scp1 DSF=-1
Cc1cc(C=C2C(=O)N(C)C(=S)N(C)C2=O)c(C)n1-c1cccnc1	-2	-1	-5	1	16	0	nt	nt
CCC(C)C1(CC)C(=O)NC(=O)N=C1N (configuration not stated)	-6	-3	3	-3	5	6	nt	nt
COc1cccc(NC(=O)N2CCC3(CC2)OCCO3)c1	-1	-2	4	-1	4	0	nt	nt
CC[C@]12CC[C@H](O)CC1=CCC1C2CC[C@]2(C)C(=O)CCC12 (some centres not stated)	-4	1	2	1	0	42*	nt	nt	GRK2 CP2=12;FAM quench CP2=101
Cc1ccsc1C(=O)C1CCCN(Cc2cnc(N3CCOCC3)s2)C1 (configuration not stated)	-6	1	0	1	-1	0	0	102
Cc1ccc(-n2c(=O)[nH]c3ccccc3c2=O)cc1[N+](=O)[O-]	nt	0	-10	1	10	nt	nt	nt
C[C@]12CCC3C(CC[C@H]4C[C@H](O)CC[C@]34C)C1CC(=O)[C@@H]2O (some centres not stated)	0	1	4	0	1	100*	-4	98
C[n+]1ccc(-c2ccncc2)cc1	96*	2	-1	-5	-25	0	nt	nt	Scp-1 conf=4;Scp-1 MG ctr=-9
C=C1C(=O)OC2CC3(C)OC3CCC(C)=CC(OC(C)=O)C12 (configuration not stated)	-3	-2	-1	0	7	nt	nt	nt
CCN1CCC2(CC1)NC(CO)(CO)CO2	-3	2	2	-3	3	48*	-1	91
Cc1nn(-c2ccccc2)c2c1C(c1ccc3c(c1)OCO3)SCC(=O)N2 (configuration not stated)	-5	3	2	-2	-2	26	2	104
CC1(C)OC(c2ccccc2)=C/C(=C/C=C2C(=O)NC(=S)NC2=O)O1	-5	nt	nt	nt	nt	48*	22	107
CCCN1CCC2(CC1)NC(CO)(CO)CO2	0	0	1	-4	-4	0	nt	nt
O=P(Oc1ccccc1)(Oc1ccccc1)N1CCOCC1	-3	-1	-1	-1	-2	nt	nt	nt
Clc1cccc(C2NCCc3[nH]cnc32)c1 (configuration not stated)	-14	3	-2	-1	4	0	nt	nt
